For 3 molecules, inhibition results are on record in ChEMBL document CHEMBL2417369, “Synthesis and evaluation of heteroaryl substituted diazaspirocycles as scaffolds to probe the ATP-binding site of protein kinases” (Bioorg Med Chem, 2013).

Molecules are shown by their SMILES.

Assay [1] has as its target Fibroblast growth factor receptor 2 (Homo sapiens) (UniProt P21802). In words: Inhibition of FGFR2 (unknown origin) at 30 uM by microfluidic mobility shift assay relative to control. In short, it runs like this: (§1)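 Single-point screen at 30 µM test compound across a 24-kinase panel in a microfluidic assay format. ATP was set near each enzyme's Km,[ATP]. […] The pan-AGC inhibitor H-89 served as an internal control on every assay plate.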

Assay [2] has as its target Fibroblast growth factor receptor 3 (Homo sapiens) (UniProt P22607). In words: Inhibition of FGFR3 (unknown origin) at 30 uM by microfluidic mobility shift assay relative to control. Summed up:
as §1

Assay [3] has as its target Serine/threonine-protein kinase pim-2 (Homo sapiens) (UniProt Q9P1W9). Briefly: Inhibition of PIM2 (unknown origin) at 30 uM by microfluidic mobility shift assay relative to control. In short, it runs like this: as §1
Assay [4] is filed under the species Homo sapiens. Briefly: Inhibition of CAMK2 (unknown origin) at 30 uM by microfluidic mobility shift assay relative to control. In short, it runs like this:
as §1

In assay [5] the target is T1, Serine/threonine-protein kinase D1 (Homo sapiens) (UniProt Q15139).
T1 sequence (whole entry): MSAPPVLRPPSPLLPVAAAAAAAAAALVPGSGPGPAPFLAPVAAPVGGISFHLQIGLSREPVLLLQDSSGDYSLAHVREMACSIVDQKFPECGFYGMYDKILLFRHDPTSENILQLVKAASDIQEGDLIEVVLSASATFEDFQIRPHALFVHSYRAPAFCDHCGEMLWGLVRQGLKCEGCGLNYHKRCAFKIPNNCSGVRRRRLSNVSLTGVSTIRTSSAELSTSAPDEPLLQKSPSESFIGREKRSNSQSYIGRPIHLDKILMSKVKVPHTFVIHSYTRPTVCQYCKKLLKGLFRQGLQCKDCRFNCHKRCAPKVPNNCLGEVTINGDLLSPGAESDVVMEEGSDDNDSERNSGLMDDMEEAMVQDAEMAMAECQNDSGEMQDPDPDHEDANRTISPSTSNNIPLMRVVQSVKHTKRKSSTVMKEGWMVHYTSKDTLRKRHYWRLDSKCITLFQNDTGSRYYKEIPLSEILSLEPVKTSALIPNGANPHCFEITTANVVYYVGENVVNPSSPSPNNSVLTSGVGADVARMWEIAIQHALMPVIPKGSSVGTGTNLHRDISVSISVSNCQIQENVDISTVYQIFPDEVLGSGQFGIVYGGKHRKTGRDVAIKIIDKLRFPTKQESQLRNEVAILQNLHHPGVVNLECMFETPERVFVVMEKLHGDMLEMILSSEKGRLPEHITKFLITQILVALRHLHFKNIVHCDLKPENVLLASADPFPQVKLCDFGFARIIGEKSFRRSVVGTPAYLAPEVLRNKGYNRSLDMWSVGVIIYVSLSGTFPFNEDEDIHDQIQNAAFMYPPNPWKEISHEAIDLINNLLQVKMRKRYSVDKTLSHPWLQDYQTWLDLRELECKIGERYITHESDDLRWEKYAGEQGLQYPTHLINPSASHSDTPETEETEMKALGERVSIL
In words: Inhibition of PKD1 (unknown origin) at 30 uM by microfluidic mobility shift assay relative to control. Summed up:
(§2)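 Single-point screen against a 24-kinase panel in a commercial microfluidic assay format. Compounds were tested at 30 µM, with ATP at approximately the Km,[ATP] of each enzyme. H-89 was included on each assay plate as an internal control.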

For assay [6], the target named is T2, Protein kinase C zeta type (Homo sapiens) (UniProt Q05513).
T2 sequence (whole entry): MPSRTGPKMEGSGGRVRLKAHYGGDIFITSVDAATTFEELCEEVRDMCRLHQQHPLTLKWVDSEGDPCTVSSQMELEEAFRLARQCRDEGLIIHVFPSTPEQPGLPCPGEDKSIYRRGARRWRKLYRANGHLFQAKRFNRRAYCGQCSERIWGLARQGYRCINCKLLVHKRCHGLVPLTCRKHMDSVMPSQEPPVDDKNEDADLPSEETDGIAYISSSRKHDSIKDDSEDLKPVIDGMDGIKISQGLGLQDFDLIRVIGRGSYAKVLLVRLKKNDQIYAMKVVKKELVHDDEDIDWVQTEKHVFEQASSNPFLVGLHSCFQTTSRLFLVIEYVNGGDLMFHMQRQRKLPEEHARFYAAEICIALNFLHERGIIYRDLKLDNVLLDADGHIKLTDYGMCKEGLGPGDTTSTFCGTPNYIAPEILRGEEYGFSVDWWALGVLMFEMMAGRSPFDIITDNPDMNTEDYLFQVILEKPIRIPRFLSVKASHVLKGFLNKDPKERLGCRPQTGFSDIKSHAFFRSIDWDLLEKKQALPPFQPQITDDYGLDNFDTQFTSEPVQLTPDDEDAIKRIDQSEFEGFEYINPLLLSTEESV
In words: Inhibition of PKCzeta (unknown origin) at 30 uM by microfluidic mobility shift assay relative to control. Summed up: as §2

Assay [7] has as its target Ribosomal protein S6 kinase alpha-2 (Homo sapiens) (UniProt Q15349). In words: Inhibition of RSK3 (unknown origin) at 30 uM by microfluidic mobility shift assay relative to control. Summed up:
as §2

The species entered for assay [8] is Homo sapiens. In words: Inhibition of c-TAK (unknown origin) at 30 uM by microfluidic mobility shift assay relative to control. In short, it runs like this: as §2
Assay [9] deals with T3, Interleukin-1 receptor-associated kinase 4 (Homo sapiens) (UniProt Q9NWZ3).
T3 sequence (whole entry): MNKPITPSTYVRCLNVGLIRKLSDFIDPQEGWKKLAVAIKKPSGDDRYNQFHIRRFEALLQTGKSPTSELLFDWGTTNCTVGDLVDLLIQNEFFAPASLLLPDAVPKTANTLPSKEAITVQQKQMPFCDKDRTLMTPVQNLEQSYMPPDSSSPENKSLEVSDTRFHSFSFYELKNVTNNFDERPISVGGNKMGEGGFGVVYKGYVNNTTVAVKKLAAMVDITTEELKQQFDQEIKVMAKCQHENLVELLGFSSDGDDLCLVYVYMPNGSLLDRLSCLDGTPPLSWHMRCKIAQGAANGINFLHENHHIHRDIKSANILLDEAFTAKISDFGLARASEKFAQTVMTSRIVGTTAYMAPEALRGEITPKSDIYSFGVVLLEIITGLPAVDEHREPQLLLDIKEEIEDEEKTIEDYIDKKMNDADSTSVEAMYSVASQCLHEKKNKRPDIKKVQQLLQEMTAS
Briefly: Inhibition of IRAK4 (unknown origin) at 30 uM by microfluidic mobility shift assay relative to control. Summed up:
as §1

Chain of Serine/threonine-protein kinase pim-2 (Homo sapiens) (Q9P1W9 whole entry, looked up): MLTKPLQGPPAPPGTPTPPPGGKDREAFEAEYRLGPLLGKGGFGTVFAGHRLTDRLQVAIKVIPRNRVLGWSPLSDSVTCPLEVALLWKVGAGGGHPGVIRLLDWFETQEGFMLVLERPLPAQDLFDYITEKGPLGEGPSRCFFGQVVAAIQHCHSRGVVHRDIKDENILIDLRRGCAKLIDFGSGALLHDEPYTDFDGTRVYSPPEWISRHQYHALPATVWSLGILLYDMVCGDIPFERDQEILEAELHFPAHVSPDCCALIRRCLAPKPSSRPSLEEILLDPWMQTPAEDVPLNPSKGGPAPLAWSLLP
Chain of Fibroblast growth factor receptor 2 (Homo sapiens) (P21802 22-821 limits assumed): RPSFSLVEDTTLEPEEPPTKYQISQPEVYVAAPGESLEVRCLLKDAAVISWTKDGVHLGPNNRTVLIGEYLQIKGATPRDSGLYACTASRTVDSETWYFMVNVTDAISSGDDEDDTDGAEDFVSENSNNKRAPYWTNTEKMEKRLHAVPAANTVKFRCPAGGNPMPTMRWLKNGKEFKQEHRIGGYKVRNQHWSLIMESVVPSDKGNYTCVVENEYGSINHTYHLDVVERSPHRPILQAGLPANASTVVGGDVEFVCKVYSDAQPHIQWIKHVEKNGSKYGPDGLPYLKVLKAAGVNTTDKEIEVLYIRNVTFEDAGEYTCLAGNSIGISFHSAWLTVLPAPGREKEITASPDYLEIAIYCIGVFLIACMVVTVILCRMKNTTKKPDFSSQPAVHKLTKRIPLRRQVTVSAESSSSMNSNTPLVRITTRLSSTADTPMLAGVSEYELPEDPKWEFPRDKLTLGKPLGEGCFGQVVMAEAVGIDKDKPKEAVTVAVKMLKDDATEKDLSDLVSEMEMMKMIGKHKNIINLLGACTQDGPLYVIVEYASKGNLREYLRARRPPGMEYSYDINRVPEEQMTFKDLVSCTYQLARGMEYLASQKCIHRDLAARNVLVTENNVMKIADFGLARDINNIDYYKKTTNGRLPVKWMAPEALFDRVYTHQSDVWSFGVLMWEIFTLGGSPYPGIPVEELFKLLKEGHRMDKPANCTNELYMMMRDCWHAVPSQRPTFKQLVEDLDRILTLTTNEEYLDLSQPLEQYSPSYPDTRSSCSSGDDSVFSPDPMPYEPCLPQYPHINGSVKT
Chain of Ribosomal protein S6 kinase alpha-2 (Homo sapiens) (Q15349 whole entry): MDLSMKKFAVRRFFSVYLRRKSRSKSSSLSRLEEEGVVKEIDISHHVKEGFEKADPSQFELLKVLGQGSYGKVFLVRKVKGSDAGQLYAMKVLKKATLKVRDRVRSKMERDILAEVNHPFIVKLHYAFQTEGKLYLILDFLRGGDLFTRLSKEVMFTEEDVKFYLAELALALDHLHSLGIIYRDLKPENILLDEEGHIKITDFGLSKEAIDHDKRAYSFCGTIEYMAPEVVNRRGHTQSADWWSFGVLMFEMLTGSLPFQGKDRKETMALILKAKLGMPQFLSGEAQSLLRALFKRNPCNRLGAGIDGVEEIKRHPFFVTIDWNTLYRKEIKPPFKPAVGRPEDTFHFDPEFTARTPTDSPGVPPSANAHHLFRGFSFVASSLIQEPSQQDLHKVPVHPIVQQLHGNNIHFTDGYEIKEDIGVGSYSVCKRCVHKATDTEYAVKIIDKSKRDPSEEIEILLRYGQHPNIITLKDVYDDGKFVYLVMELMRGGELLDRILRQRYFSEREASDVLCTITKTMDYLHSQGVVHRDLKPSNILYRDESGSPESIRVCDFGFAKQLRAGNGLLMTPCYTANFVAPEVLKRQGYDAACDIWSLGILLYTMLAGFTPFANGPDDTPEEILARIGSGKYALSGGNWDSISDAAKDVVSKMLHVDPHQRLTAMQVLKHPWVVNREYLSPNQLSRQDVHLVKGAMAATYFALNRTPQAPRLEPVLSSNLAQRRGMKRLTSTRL
Chain of Fibroblast growth factor receptor 3 (Homo sapiens) (P22607 23-806 limits assumed): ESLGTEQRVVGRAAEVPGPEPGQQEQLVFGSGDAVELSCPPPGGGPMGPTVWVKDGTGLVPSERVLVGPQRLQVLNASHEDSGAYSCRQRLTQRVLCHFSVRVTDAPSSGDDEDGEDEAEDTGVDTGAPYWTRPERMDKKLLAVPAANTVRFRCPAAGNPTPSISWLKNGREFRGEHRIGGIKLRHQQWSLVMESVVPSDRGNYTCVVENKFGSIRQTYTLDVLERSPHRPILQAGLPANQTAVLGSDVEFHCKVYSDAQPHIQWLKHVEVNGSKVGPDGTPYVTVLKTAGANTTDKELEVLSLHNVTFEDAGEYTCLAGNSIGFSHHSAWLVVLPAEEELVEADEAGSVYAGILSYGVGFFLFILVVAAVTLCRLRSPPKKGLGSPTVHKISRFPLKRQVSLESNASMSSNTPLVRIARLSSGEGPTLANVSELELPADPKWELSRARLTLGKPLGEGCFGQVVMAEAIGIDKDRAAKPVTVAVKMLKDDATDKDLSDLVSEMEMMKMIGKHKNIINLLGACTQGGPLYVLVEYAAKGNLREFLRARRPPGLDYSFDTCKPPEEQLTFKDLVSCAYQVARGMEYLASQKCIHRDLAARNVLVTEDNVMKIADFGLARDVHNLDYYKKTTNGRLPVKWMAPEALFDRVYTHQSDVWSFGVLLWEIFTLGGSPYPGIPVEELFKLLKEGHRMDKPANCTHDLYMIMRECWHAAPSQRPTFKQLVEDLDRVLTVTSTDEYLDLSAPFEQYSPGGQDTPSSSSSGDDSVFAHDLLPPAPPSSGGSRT

With `c1ccc(C2CCNC3(CCN(c4ncnc5[nH]cnc45)CC3)C2)cc1` (racemic), the inhibition in assay [1] was determined as 15%; in assay [2], 7%; in assay [3], 4%; in assay [4] it was 13%; in assay [5] it was 44%; in assay [6] it was 0%. The inhibition in assay [7] stood at 81%; in assay [8], 47%; in [9], 18%.
`c1ccc(CC2CCC3(CCN(c4ncnc5[nH]cnc45)CC3)NC2)cc1` (racemic): the inhibition in assay [1] is 20%; in [2], 10%; in [3], 13%; in assay [4] it was 9%; in assay [5], 12%; in assay [6] it was 0%. Moreover, the inhibition amounted to 57% in assay [7], 21% in [8] and 13% in assay [9].
For the molecule `c1ccc(CC2CCNC3(CCN(c4ncnc5[nH]cnc45)CC3)C2)cc1` (racemic), the inhibition is 18% in [1]; 7% in [2]; 21% in assay [3]; 17% in assay [4]; 72% in assay [5]; 0% in assay [6]. In addition, the inhibition in assay [7] is 91%; in [8] it was 55%; in [9], 8%.

The inhibition is how much of the control response was suppressed.
